The results in this text go back to ChEMBL document CHEMBL1142895, “Discovery of a new insecticide lead by optimizing a target-diverse scaffold: tetrazolinone derivatives” (2007).

Structures are written as SMILES. The source made the active and inactive calls. The rule behind the calls is not given here.

Experiment [1] concerns Sorghum bicolor. The experiment is described as follows: Herbicidal activity against Sorghum bicolor at 450 g ai/ha in greenhouse in vivo test. The class given is functional, organism-based.
Experiment [2] deals with Brassica rapa subsp. oleifera. Kind of experiment: Herbicidal activity against Brassica campestris at 450 g ai/ha in greenhouse in vivo test. The class given is functional, organism-based.
The subject of another experiment is Tetranychus cinnabarinus. Kind of experiment: Insecticidal activity against Tetranychus cinnabarinus at 250 mg/L. In kind it is functional. In outline: (§1)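 Groups of 10 of each species were placed in glass Petri dishes and sprayed with test solution using a Potter sprayer. After air-drying, they were held under normal rearing conditions. Mortality at 72 h was taken from the number and size of live larvae relative to untreated controls.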

Experiment [3] relates to Triticum aestivum. The experiment is described as follows: Inhibition of stem growth of Triticum aestivum at 100 mg/L. In kind it is functional. In outline: (§2)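 Seeds of each species were grown in Petri dishes with 10 seeds per dish, at 28 °C, 70–80% RH, 16:8 h light:dark photoperiod and 3000 lx light for 5 days. Root and stem lengths were measured for the 10 seeds and averaged. Each test and its controls were run in three replicates, and the data were given probit analysis.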

The test system of experiment [4] is Brassica rapa subsp. oleifera. The experiment is described as follows: Inhibition of stem growth of Brassica campestris at 100 mg/L. In kind it is functional. Put shortly:
as §2

For experiment [5], the system named is Cucumis sativus. Kind of experiment: Inhibition of stem growth of Cucumis sativus at 100 mg/L. The class given is functional. Put shortly: as §2
The test system of the next experiment is Aphis. Kind of experiment: Insecticidal activity against Aphis medicagini at 250 mg/L. In kind it is functional. In outline: as §1
Experiment [6] concerns Sorghum bicolor. Kind of experiment: Inhibition of root growth of Sorghum bicolor at 100 mg/L. The class given is functional. In outline: as §2
The subject of experiment [7] is Radish. Kind of experiment: Inhibition of root growth of Raphanus sativus at 100 mg/L. In kind it is functional. Put shortly:
as §2

The test system of experiment [8] is Sorghum bicolor. Kind of experiment: Inhibition of stem growth of Sorghum bicolor at 100 mg/L. The class given is functional. In outline:
as §2

The test system of experiment [9] is Cucumis sativus. The experiment is described as follows: Inhibition of root growth of Cucumis sativus at 100 mg/L. In kind it is functional. Put shortly:
as §2

Experiment [10] relates to Echinochloa crus-galli. The experiment is described as follows: Inhibition of stem growth of Echinochloa crus-galli at 100 mg/L. The class given is functional. Put shortly:
as §2

In experiment [11] the test system is Brassica rapa subsp. oleifera. The experiment is described as follows: Inhibition of root growth of Brassica campestris at 100 mg/L. The class given is functional. Put shortly:
as §2

Experiment [12] has as its system Echinochloa crus-galli. Kind of experiment: Inhibition of root growth of Echinochloa crus-galli at 100 mg/L. In kind it is functional. Put shortly: as §2
The test system of experiment [13] is Echinochloa crus-galli. Kind of experiment: Herbicidal activity against Echinochloa crus-galli at 450 g ai/ha in greenhouse in vivo test. In kind it is functional, organism-based.
For experiment [14], the system named is Cucumis sativus. The experiment is described as follows: Herbicidal activity against Cucumis sativus at 450 g ai/ha in greenhouse in vivo test. In kind it is functional, organism-based.
Experiment [15] concerns Radish. The experiment is described as follows: Inhibition of stem growth of Raphanus sativus at 100 mg/L. In kind it is functional. Put shortly: as §2
Experiment [16] deals with Triticum aestivum. The experiment is described as follows: Herbicidal activity against Triticum aestivum at 450 g ai/ha in greenhouse in vivo test. In kind it is functional, organism-based.
Experiment [17] deals with Radish. Kind of experiment: Herbicidal activity against Raphanus sativus at 450 g ai/ha in greenhouse in vivo test. In kind it is functional, organism-based.
Experiment [18] deals with Triticum aestivum. The experiment is described as follows: Inhibition of root growth of Triticum aestivum at 100 mg/L. In kind it is functional. Put shortly:
as §2

As for `C=CCSc1nnc(Cn2nnn(-c3ccc(Cl)cc3)c2=O)s1`, the outcome (with Sorghum bicolor [1]; in [2]; in the experiment on Echinochloa crus-galli [13]; with Cucumis sativus [14]; in the experiment on Triticum aestivum [16]; in the experiment with Radish [17]) was inactive. Besides, the values for the Activity in the experiment with Tetranychus cinnabarinus and in the experiment on Aphis were 72.9% and 0%, respectively. For the same compound, the inhibition at 100 µg/mL in the experiment on Triticum aestivum [3] was determined as 40%; in [4] it was 40%; with Cucumis sativus [5], 0%; with Sorghum bicolor [6], 60%; in the experiment on Radish [7], 40%; in the experiment on Sorghum bicolor [8] it was 0%. The inhibition at 100 µg/mL worked out at 0% in the experiment with Cucumis sativus [9]; 70% in the experiment with Echinochloa crus-galli [10]; 60% in [11]; 60% with Echinochloa crus-galli [12]; 40% with Radish [15]; 50% with Triticum aestivum [18].
On to `O=c1n(Cc2nnc(SCc3ccccc3)s2)nnn1-c1ccc(Cl)cc1`, for which the result (with Sorghum bicolor [1]; in experiment [2]; in the experiment on Echinochloa crus-galli [13]; in the experiment with Cucumis sativus [14]; in the experiment with Triticum aestivum [16]; in the experiment on Radish [17]) was inactive. Besides, the results for the Activity with Tetranychus cinnabarinus and in the experiment with Aphis were 2.9% and 5.7%, respectively. Besides, the inhibition at 100 µg/mL in the experiment on Triticum aestivum [3] is 60%; in [4] it was 50%; with Cucumis sativus [5], 60%; with Sorghum bicolor [6], 60%; with Radish [7], 60%; with Sorghum bicolor [8] it was 70%. In addition, the inhibition at 100 µg/mL in the experiment with Cucumis sativus [9] turned out to be 60%; with Echinochloa crus-galli [10] it was 70%; in experiment [11] it was 60%; in the experiment with Echinochloa crus-galli [12], 60%; with Radish [15], 40%; in the experiment on Triticum aestivum [18], 60%.
As for `C=CCSc1nnc(Cn2nnn(-c3ccc(Cl)cc3)c2=O)o1`, the outcome (in the experiment with Sorghum bicolor [1]; in experiment [2]; with Echinochloa crus-galli [13]; in the experiment on Cucumis sativus [14]; with Triticum aestivum [16]; in the experiment with Radish [17]) was inactive. The Activity in the experiment with Tetranychus cinnabarinus was determined as 96.8%; with Aphis, 5%. Further, the inhibition at 100 µg/mL came out at 0% in the experiment with Triticum aestivum [3]; 70% in experiment [4]; 50% with Cucumis sativus [5]; 0% with Sorghum bicolor [6]; 60% with Radish [7]; 0% in the experiment with Sorghum bicolor [8]. Moreover, the inhibition at 100 µg/mL in the experiment with Cucumis sativus [9] was determined as 60%; in the experiment on Echinochloa crus-galli [10], 0%; in experiment [11] it was 80%; in the experiment with Echinochloa crus-galli [12] it was 0%; in the experiment with Radish [15], 60%; in the experiment on Triticum aestivum [18], 0%.
In the case of `CCCCCCCCSc1nnc(Cn2nnn(-c3ccc(Cl)cc3)c2=O)o1`, the outcome (with Sorghum bicolor [1]; in experiment [2]; in the experiment with Echinochloa crus-galli [13]; in the experiment with Cucumis sativus [14]; with Triticum aestivum [16]; in the experiment on Radish [17]) was inactive. The Activity in the experiment with Tetranychus cinnabarinus is 2.9%; with Aphis, 3.3%. The inhibition at 100 µg/mL (in the experiment on Triticum aestivum [3]; in experiment [4]; in the experiment with Cucumis sativus [5]; with Sorghum bicolor [6]; in the experiment with Radish [7]; with Sorghum bicolor [8]) was 0% each time. In addition, the inhibition at 100 µg/mL (with Cucumis sativus [9]; in the experiment with Echinochloa crus-galli [10]; in [11]; with Echinochloa crus-galli [12]; in the experiment with Radish [15]; with Triticum aestivum [18]) was 0% throughout.
Regarding `O=c1n(Cc2ccc(Br)cc2)nnn1-c1ccc(Cl)cc1`, the outcome (in the experiment with Sorghum bicolor [1]; in experiment [2]; in the experiment with Echinochloa crus-galli [13]; in the experiment on Cucumis sativus [14]; in the experiment on Triticum aestivum [16]; with Radish [17]) was inactive. The Activity in the experiment with Tetranychus cinnabarinus amounted to 0%; with Aphis, 13.3%. Moreover, the inhibition at 100 µg/mL in the experiment with Triticum aestivum [3] came out at 30%; in experiment [4], 0%; with Cucumis sativus [5] it was 0%; in the experiment on Sorghum bicolor [6], 0%; in the experiment on Radish [7], 0%; in the experiment on Sorghum bicolor [8], 0%. Also, the inhibition at 100 µg/mL (in the experiment on Cucumis sativus [9]; with Echinochloa crus-galli [10]; in [11]; in the experiment with Echinochloa crus-galli [12]; with Radish [15]; with Triticum aestivum [18]) was 0% throughout.
`Cc1ccc(Cn2nnn(-c3ccc(Cl)cc3)c2=O)cc1`: the result (in the experiment on Sorghum bicolor [1]; in experiment [2]; in the experiment on Echinochloa crus-galli [13]; with Cucumis sativus [14]; in the experiment on Triticum aestivum [16]; in the experiment on Radish [17]) was inactive. The Activity was 0% in the experiment on Tetranychus cinnabarinus and 3.3% with Aphis. Moreover, the inhibition at 100 µg/mL (in the experiment on Triticum aestivum [3]; in experiment [4]; in the experiment on Cucumis sativus [5]; with Sorghum bicolor [6]; in the experiment with Radish [7]; in the experiment on Sorghum bicolor [8]) was 0% each time. Further, the inhibition at 100 µg/mL (in the experiment on Cucumis sativus [9]; in the experiment on Echinochloa crus-galli [10]; in experiment [11]; in the experiment on Echinochloa crus-galli [12]; in the experiment with Radish [15]; with Triticum aestivum [18]) was 0% each time.
In the case of `CCOC(=O)C(C)n1nnn(-c2ccc(Cl)cc2)c1=O` (stereo not given), the result (in the experiment on Sorghum bicolor [1]; in experiment [2]; with Echinochloa crus-galli [13]; in the experiment on Cucumis sativus [14]; with Triticum aestivum [16]; in the experiment on Radish [17]) was inactive. Moreover, the Activity in the experiment with Tetranychus cinnabarinus was 97.1%; in the experiment on Aphis it was 0%. The inhibition at 100 µg/mL is 70% with Triticum aestivum [3]; 0% in experiment [4]; 0% with Cucumis sativus [5]; 95% in the experiment on Sorghum bicolor [6]; 70% in the experiment on Radish [7]; 40% in the experiment on Sorghum bicolor [8]. In addition, the inhibition at 100 µg/mL in the experiment with Cucumis sativus [9] turned out to be 0%; with Echinochloa crus-galli [10], 0%; in experiment [11] it was 0%; in the experiment with Echinochloa crus-galli [12], 0%; in the experiment with Radish [15], 50%; in the experiment on Triticum aestivum [18] it was 80%.
Regarding `CCCSc1nnc(Cn2nnn(-c3ccc(Cl)cc3)c2=O)s1`, the result (in the experiment on Sorghum bicolor [1]; in [2]; with Echinochloa crus-galli [13]; in the experiment with Cucumis sativus [14]; in the experiment on Triticum aestivum [16]; in the experiment on Radish [17]) was inactive. In addition, the Activity in the experiment with Tetranychus cinnabarinus and with Aphis was 0% throughout. Moreover, the inhibition at 100 µg/mL with Triticum aestivum [3] came to 70%; in experiment [4] it was 60%; in the experiment with Cucumis sativus [5], 70%; with Sorghum bicolor [6], 80%; in the experiment with Radish [7], 70%; in the experiment with Sorghum bicolor [8], 0%. Further, the inhibition at 100 µg/mL in the experiment on Cucumis sativus [9] came out at 50%; in the experiment on Echinochloa crus-galli [10] it was 80%; in experiment [11], 70%; in the experiment on Echinochloa crus-galli [12], 80%; in the experiment on Radish [15] it was 70%; with Triticum aestivum [18], 70%.
On to `CCCCCCSc1nnc(Cn2nnn(-c3ccc(Cl)cc3)c2=O)s1`, for which the outcome (in the experiment with Sorghum bicolor [1]; in experiment [2]; with Echinochloa crus-galli [13]; in the experiment with Cucumis sativus [14]; in the experiment with Triticum aestivum [16]; in the experiment on Radish [17]) was inactive. Besides, the results for the Activity in the experiment on Tetranychus cinnabarinus and with Aphis were 4.3% and 0%, respectively. Moreover, the inhibition at 100 µg/mL is 30% with Triticum aestivum [3]; 40% in experiment [4]; 0% with Cucumis sativus [5]; 60% with Sorghum bicolor [6]; 40% with Radish [7]; 40% in the experiment with Sorghum bicolor [8]. The inhibition at 100 µg/mL in the experiment on Cucumis sativus [9] worked out at 0%; in the experiment with Echinochloa crus-galli [10] it was 0%; in [11], 70%; in the experiment with Echinochloa crus-galli [12], 0%; in the experiment with Radish [15], 30%; with Triticum aestivum [18], 0%.
